This is an account of results in ChEMBL document CHEMBL3525945, “Metabolic switching of BILR 355 in the presence of ritonavir. II. Uncovering novel contributions by gut bacteria and aldehyde oxidase” (Drug Metab Dispos, 2012).

Series [1] in a line: Drug metabolism in human liver S9 fraction assessed as BILR355 formation at 10 uM by LC-MS/MS analysis in absence of NADPH. It counts as ADME. As to conditions: s9, 10 µM. The method in brief: (§1)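 BILR 402 (10 μM final) was incubated with human liver S9 or cytosol (1 mg/mL protein) in 0.05 M potassium phosphate pH 7.4 at 37 °C. Runs were done with or without 2.5 mM NADPH. Samples at 10, 20, 30 and 60 min were quenched in nevirapine/acetonitrile, filtered and analysed by LC-MS/MS; duplicate.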

A short description of series [2]: Drug metabolism in human liver S9 fraction assessed as BILR355 formation at 10 uM by LC-MS/MS analysis in presence of NADPH. It counts as ADME, subcellular. The following applies: s9, 10 µM. The procedure, abridged:
as §1

For series [3], the target named is T1, Aldehyde oxidase (Homo sapiens, UniProt Q06278).
T1 sequence (Q06278 whole entry): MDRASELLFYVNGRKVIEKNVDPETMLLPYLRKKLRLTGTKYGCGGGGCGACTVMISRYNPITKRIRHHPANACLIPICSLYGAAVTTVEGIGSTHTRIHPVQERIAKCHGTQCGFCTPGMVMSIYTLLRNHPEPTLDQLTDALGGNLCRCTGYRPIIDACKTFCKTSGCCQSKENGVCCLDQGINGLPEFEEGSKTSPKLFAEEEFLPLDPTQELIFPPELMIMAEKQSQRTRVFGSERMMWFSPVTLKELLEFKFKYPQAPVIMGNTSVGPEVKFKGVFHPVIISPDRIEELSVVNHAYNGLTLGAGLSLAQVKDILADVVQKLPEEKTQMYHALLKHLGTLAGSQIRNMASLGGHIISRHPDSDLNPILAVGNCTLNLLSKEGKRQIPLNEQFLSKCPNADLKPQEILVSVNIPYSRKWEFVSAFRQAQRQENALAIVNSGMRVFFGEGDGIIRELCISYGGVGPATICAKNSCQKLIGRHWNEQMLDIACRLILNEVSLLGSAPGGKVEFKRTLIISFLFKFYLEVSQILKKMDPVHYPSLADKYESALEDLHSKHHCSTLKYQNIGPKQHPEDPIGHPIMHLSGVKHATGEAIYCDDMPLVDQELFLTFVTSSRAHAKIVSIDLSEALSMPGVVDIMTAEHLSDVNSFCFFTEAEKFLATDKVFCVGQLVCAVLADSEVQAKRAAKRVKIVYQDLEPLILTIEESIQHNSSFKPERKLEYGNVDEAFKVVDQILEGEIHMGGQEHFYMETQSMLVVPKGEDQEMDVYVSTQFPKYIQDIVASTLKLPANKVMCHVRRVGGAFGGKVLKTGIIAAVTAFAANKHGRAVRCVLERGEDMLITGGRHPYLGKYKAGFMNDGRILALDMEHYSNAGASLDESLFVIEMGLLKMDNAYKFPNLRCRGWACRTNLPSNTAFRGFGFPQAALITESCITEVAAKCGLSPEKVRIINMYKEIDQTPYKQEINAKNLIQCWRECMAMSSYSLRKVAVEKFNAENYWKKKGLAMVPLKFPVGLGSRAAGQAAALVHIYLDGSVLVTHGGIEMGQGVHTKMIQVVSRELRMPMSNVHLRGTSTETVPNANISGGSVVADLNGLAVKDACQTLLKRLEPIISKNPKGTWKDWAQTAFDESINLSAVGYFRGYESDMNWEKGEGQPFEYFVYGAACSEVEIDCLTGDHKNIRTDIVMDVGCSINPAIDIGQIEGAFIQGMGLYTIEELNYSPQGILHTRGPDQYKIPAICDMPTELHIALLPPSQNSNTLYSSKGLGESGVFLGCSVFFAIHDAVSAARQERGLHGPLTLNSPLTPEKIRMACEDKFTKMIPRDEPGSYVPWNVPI
In words: Activity at human recombinant AO expressed in Escherichia coli cells assessed as enzyme-mediated BILR516 metabolite formation at 5 uM by LC-MS/MS analysis. In kind it is ADME. The procedure, abridged: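 BILR 402 (5 μM final) incubated with cytosolic extract of E. coli expressing human AO, or control E. coli cytosol lacking AO, 0.1 mg/mL protein, 0.05 M potassium phosphate pH 7.4, 37 °C.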

In series [4] the target is T2, Cytochrome P450 1A2 (Homo sapiens, UniProt P05177).
T2 sequence (P05177 whole entry): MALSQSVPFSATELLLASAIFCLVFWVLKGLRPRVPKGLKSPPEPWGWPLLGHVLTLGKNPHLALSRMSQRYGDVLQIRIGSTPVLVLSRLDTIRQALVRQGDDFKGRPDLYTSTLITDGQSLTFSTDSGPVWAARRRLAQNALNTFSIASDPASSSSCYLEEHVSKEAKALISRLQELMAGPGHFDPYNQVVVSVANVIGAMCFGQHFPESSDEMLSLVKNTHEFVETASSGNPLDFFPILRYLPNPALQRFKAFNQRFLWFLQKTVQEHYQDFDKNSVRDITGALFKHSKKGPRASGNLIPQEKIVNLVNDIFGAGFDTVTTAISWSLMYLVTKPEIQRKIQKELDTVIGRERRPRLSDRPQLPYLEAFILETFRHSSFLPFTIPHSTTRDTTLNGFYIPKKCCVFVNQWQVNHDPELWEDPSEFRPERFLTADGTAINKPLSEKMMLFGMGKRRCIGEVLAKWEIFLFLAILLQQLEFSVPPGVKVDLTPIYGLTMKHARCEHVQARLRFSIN
Put plainly: Activity at recombinant CYP1A2 (unknown origin) expressed in baculovirus-infected insect cells assessed as enzyme-mediated drug depletion at 1 to 10 uM by LC-MS/MS analysis in presence of NADPH. In kind it is ADME. The method in brief:
(§2)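 BILR 402 (1 or 10 μM) with baculovirus/insect-cell recombinant CYPs, levels scaled to average liver content (1A2 2, 2A6 1, 2B6 0.1, 2C9 1.5, 2C19 1.5, 2D6 0.3, 3A4 5 pmol/mL). Buffer 0.1 M potassium phosphate, 5 mM MgCl2, pH 7.4; 2.5 mM NADPH; 37 °C. Non-transfected insect microsomes served as controls. Aliquots taken 0.5–30 min and acetonitrile-quenched; depletion measured by LC-MS/MS with isotope-labelled internal standard.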

Series [5] concerns the target Cytochrome P450 2C19 (Homo sapiens, UniProt P33261). In words: Activity at recombinant CYP2C19 (unknown origin) expressed in baculovirus-infected insect cells assessed as enzyme-mediated drug depletion at 1 to 10 uM by LC-MS/MS analysis in presence of NADPH. In kind it is ADME. The method in brief: as §2

Chain of Cytochrome P450 2C19 (P33261 whole entry): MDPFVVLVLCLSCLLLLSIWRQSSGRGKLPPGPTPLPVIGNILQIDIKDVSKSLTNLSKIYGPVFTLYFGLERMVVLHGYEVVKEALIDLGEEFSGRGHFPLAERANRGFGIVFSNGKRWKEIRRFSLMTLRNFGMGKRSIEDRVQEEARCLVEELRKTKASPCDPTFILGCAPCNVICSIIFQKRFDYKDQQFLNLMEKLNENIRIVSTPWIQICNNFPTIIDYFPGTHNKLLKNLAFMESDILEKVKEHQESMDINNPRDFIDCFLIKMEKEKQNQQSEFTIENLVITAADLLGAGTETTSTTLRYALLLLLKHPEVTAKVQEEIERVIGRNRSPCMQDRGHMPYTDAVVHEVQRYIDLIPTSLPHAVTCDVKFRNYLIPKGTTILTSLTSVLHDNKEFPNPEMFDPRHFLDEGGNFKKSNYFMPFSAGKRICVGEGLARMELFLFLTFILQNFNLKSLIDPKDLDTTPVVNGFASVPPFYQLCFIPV

Regarding `CCN1c2ncc(CCOc3ccnc4ccccc34)cc2C(=O)N(C)c2cccnc21`, the Drug metabolism entry in series [1] is reported as “metabolite_not_detected”; in series [2], “metabolite_detected”; in series [3], “metabolite_detected”; in series [4], “metabolite_not_detected”; in series [5], “metabolite_not_detected”.
